# Test results reported in ChEMBL document CHEMBL1149191, “Novel pyridazino[4,3-b]indoles with dual inhibitory activity against Mycobacterium tuberculosis and monoamine oxidase” (J Med Chem, 2004).
# Key:
# [1] = test system: Mycobacterium tuberculosis; assay: In vitro inhibition of Mycobacterium tuberculosis H37Rv, determined at 0.2 ug/mL; assay type: functional
# Outline: (§1)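 M. tuberculosis H37Rv (Pasteur) grown twice for 1 week each in Dubos broth at 37 °C, washed, then filtered to remove clumps. 25 × 10⁴ CFU per well in RPMI 1640 with 5 mM HEPES, 2 mM L-glutamine and 2% FBS. Compound added from DMSO stock; 5,6-[³H]-uracil added at 24 h, then 18 h at 37 °C.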
# [2] = test system: Mycobacterium tuberculosis; assay: In vitro inhibition of Mycobacterium tuberculosis H37Rv, determined at 2 ug/mL; assay type: functional; outline: as §1
# [3] = test system: Mycobacterium tuberculosis; assay: In vitro inhibition of Mycobacterium tuberculosis H37Rv, determined at 20 ug/mL; assay type: functional; outline: as §1
# [4] = biological target: T1, Amine oxidase [flavin-containing] A (Rattus norvegicus, UniProt P21396); assay: Inhibition of Monoamine oxidase A from rat liver mitochondria
# T1 sequence (P21396 whole entry): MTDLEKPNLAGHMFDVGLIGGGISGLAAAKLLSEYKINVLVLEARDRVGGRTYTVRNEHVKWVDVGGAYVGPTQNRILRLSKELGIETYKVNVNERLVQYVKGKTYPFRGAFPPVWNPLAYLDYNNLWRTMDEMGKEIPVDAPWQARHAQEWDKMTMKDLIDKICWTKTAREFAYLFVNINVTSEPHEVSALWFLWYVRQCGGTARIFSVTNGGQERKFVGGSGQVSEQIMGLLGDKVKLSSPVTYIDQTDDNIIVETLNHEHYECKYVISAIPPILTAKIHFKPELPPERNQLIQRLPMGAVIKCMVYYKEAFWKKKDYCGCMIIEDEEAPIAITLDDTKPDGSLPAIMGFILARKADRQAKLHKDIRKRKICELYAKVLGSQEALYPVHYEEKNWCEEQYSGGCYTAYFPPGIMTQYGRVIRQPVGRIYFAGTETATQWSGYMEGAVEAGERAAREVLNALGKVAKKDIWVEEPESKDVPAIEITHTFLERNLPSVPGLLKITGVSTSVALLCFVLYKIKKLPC
# Outline: (§2)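 Rat liver mitochondria from differential centrifugation, in 50 mM phosphate buffer pH 7.4. Preincubated with inhibitor (10⁻⁸–10⁻³ or 10⁻⁴ M) for 60 min at 37 °C. MAO-A activity measured radiometrically as ¹⁴C-aldehyde formed from 0.1 mM [¹⁴C]-5-hydroxytryptamine creatinine sulfate; IC50 reported.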
# [5] = biological target: T2, Amine oxidase [flavin-containing] B (Rattus norvegicus, UniProt P19643); assay: Inhibition of Monoamine oxidase B from rat liver mitochondria
# T2 sequence (P19643 whole entry): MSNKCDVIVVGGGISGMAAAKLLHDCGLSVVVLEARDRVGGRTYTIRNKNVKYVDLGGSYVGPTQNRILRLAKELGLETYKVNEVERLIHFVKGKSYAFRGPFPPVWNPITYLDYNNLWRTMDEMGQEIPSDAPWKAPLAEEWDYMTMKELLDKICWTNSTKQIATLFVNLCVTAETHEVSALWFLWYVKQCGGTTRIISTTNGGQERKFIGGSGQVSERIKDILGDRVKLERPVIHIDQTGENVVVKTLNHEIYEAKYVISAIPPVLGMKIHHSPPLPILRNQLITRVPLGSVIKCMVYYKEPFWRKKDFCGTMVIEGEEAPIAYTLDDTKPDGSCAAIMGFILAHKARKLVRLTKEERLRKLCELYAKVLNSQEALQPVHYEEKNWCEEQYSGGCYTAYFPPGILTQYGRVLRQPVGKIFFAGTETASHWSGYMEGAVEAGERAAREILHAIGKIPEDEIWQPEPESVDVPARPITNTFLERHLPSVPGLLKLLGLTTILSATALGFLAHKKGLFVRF
# Outline: (§3)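 Rat liver mitochondria from differential centrifugation, in 50 mM phosphate buffer pH 7.4. Preincubated with inhibitor (10⁻⁸–10⁻³ or 10⁻⁴ M) for 60 min at 37 °C. MAO-B activity measured radiometrically as ¹⁴C-aldehyde formed from 10 μM [¹⁴C]-phenylethylamine; IC50 reported.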
# [6] = test system: Mycobacterium tuberculosis; assay: Minimal inhibitory activity of compound against Mycobacterium tuberculosis H37Rv; assay type: functional
# Outline: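 Same H37Rv [³H]-uracil incorporation assay: compound at final 20, 2.0 and 0.2 μg/mL, 24 h, then 1 μCi 5,6-[³H]-uracil for 18 h at 37 °C, harvested on filters, scintillation counted, triplicate. MIC50 is the concentration giving 50% reduction in cpm versus drug-free plate at the same bacterial dilution.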
# [7] = biological target: T1, Amine oxidase [flavin-containing] A; assay: Inhibitory activity of compound against Monoamine oxidase A isolated from rat liver mitochondria using [14C]5-HT creatinine sulfate; NI denotes no inhibition at 1000 uM; outline: as §2
# [8] = biological target: T2, Amine oxidase [flavin-containing] B; assay: Inhibitory activity against Monoamine oxidase B isolated from rat liver mitochondria using [14C]phenylethylamine; NI denotes no inhibition at 1000 uM; outline: as §3
SMILES,inhibition at 0.2 µg/mL [1],inhibition at 2 µg/mL [2],inhibition at 20 µg/mL [3],IC50 [4],IC50 [5],MIC50 [6],IC50 [7],IC50 [8]
Nc1[nH]nc2c3ccccc3nc-2c1-c1cccc(Br)c1,0%,0%,32%,–,–,–,–,–
Nc1nnc2c3ccccc3n(Cc3ccccc3)c2c1-c1ccccc1Cl,0%,0%,50.8%,17.8 µM,35.4 µM,–,–,–
CC(C)c1ccc(-c2c(N)nnc3c4ccccc4n(C)c23)cc1,21.3%,63.6%,88%,14.1 µM,316 µM,1.42 µg/mL,–,–
CCn1c2ccccc2c2nnc(N)c(-c3ccccc3)c21,0%,0%,40.3%,–,72 µM,–,No inhibition,–
Cc1ccc(-c2c(N)nnc3c4ccccc4n(C)c23)cc1,0%,0%,62.3%,–,–,–,–,–
COc1ccc(-c2c3nc4ccccc4c-3n[nH]c2N)cc1,0%,0%,30.2%,–,–,14.9 µg/mL,–,–
Nc1[nH]nc2c3ccccc3nc-2c1-c1ccccc1F,0%,0%,40.3%,631 µM,–,–,–,No inhibition
CC(C)c1ccc(-c2c(O)nnc3c4ccccc4n(C)c23)cc1,–,–,0%,–,–,–,–,–
Cc1ccc(-c2c3nc4ccccc4c-3n[nH]c2N)cc1,0%,0%,40.5%,31.6 µM,158 µM,16.5 µg/mL,–,–
CC(C)c1ccc(-c2c3nc4ccc(Br)cc4c-3n[nH]c2N)cc1,7.1%,56.3%,88.5%,63 µM,79 µM,1.77 µg/mL,–,–
Nc1[nH]nc2c3cc(Br)ccc3nc-2c1-c1ccccc1,9.2%,44.3%,91.4%,63.1 µM,25.1 µM,4.17 µg/mL,–,–
CO[C@H]1/C=C/O[C@@]2(C)Oc3c(C)c(O)c4c(O)c(c(/C=N/N5CCN(C)CC5)c(O)c4c3C2=O)NC(=O)/C(C)=C\C=C\[C@H](C)[C@H](O)[C@@H](C)[C@@H](O)[C@@H](C)[C@H](OC(C)=O)[C@@H]1C [RIFAMPIN],54.8%,91.7%,94.3%,–,–,0.1 µg/mL,–,–
Cn1c2ccccc2c2nnc(N)c(-c3ccccc3F)c21,0%,0%,45.3%,–,41.6 µM,–,No inhibition,–
Cn1c2ccccc2c2nnc(N)c(-c3cccc(Br)c3)c21,0%,0%,60.1%,63.1 µM,100 µM,–,–,–
Cn1c2ccccc2c2nnc(N)c(-c3ccccc3Cl)c21,0%,0%,3.1%,~1000 µM,~1000 µM,–,–,–
Nc1nnc2c3ccccc3n(Cc3ccccc3)c2c1-c1ccccc1,0%,0%,20.7%,–,–,–,–,–
CC(C)c1ccc(-c2c(N)nnc3c4ccccc4n(CCN(C)C)c23)cc1,0%,0%,20.4%,1000 µM,–,–,–,No inhibition
CCn1c2ccccc2c2nnc(N)c(-c3ccc(C)cc3)c21,0%,0%,30.1%,–,11 µM,–,No inhibition,–
